From article PMC5084670 (Cancer Science, 2016)
Marks after values point to notes of the source that are not given here.

Experiment: Phase I dose-escalation study: safety, adverse events
Assay type: in vivo, human
Summary of the method: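 Oral test compound was given once daily in 28-day cycles after a 7-day single-dose run-in, in Japanese and Hong Kong/Taiwan groups escalated separately. Toxicity was graded by CTCAE v3.0 using laboratory tests, physical examination, vital signs, weight and periodic ECG. DLTs were grade 3–4 events over the run-in plus cycle 1. MTD was set by an adaptive Bayesian logistic regression model with overdose control.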

[1] = group 1, 400 mg q.d. (n = 12), All grades
[2] = group 1, 400 mg q.d. (n = 12), Grade 3
[3] = group 1, 400 mg q.d. (n = 12), Grade 4
[4] = group 1, 600 mg q.d. (n = 9), All grades
[5] = group 1, 600 mg q.d. (n = 9), Grade 3
[6] = group 1, 600 mg q.d. (n = 9), Grade 4
[7] = group 1, All patients (n = 21), All grades
[8] = group 1, All patients (n = 21), Grade 3
[9] = group 1, All patients (n = 21), Grade 4
[10] = group 2, 400 mg q.d. (n = 12), All grades

SMILES: Cc1c(C(=O)Nc2ccc(N3C[C@@H](C)O[C@@H](C)C3)nc2)cccc1-c1ccc(OC(F)(F)F)cc1 [Sonidegib]
- Maximum CK level (a patient receiving 600 mg): 40 400 IU/L
- Myoglobin level at maximum CK level (a patient receiving 600 mg): 5320 ng/mL
- Deaths (both groups): no deaths were reported
- Recommended dose (RD) (both groups, East Asian patients): 400 mg q.d.
- Changes in electrocardiogram parameters (during the course of treatment): No clinically significant changes
- Recommended dose (RD) (group 1 (Japanese)): 400 mg q.d.
- Grade 3 /4 Creatine kinase elevation during all study period (group 1 (Japanese), 400 mg qd, N = 12): 2 (17) ^† n (%)
- Grade 3 /4 Creatine kinase elevation during all study period (group 1 (Japanese), 600 mg qd, N = 9): 5 (56) ^† n (%)
- Grade 3 /4 Creatine kinase elevation during all study period (group 1 (Japanese), All patients, N = 21): 7 (33) n (%)
- DLT in cycle 1 (creatine kinase elevation) (group 1, 400 mg): single DLT
- Alopecia (drug-related adverse event) [1]: 2 (17) n (%)
- Blood creatine kinase increased (drug-related adverse event) [1]: 2 (17) n (%)
- Decreased level of consciousness (drug-related adverse event) [1]: 0 (0) n (%)
- Dysgeusia (drug-related adverse event) [1]: 1 (8) n (%)
- Fatigue (drug-related adverse event) [1]: 2 (17) n (%)
- Hepatic function abnormal (drug-related adverse event) [1]: 2 (17) n (%)
- Hyperglycemia (drug-related adverse event) [1]: 0 (0) n (%)
- Lymphopenia (drug-related adverse event) [1]: 0 (0) n (%)
- Muscle spasms (drug-related adverse event) [1]: 1 (8) n (%)
- Muscle weakness (drug-related adverse event) [1]: 0 (0) n (%)
- Myalgia (drug-related adverse event) [1]: 2 (17) n (%)
- Myoglobin blood increased (drug-related adverse event) [1]: 0 (0) n (%)
- Nausea (drug-related adverse event) [1]: 1 (8) n (%)
- Rhabdomyolysis (drug-related adverse event) [1]: 1 (8) n (%)
- Alopecia (drug-related adverse event) [2]: 0 (0) n (%)
- Blood creatine kinase increased (drug-related adverse event) [2]: 1 (8) n (%)
- Decreased level of consciousness (drug-related adverse event) [2]: 0 (0) n (%)
- Dysgeusia (drug-related adverse event) [2]: 0 (0) n (%)
- Fatigue (drug-related adverse event) [2]: 0 (0) n (%)
- Hepatic function abnormal (drug-related adverse event) [2]: 1 (8) n (%)
- Hyperglycemia (drug-related adverse event) [2]: 0 (0) n (%)
- Lymphopenia (drug-related adverse event) [2]: 0 (0) n (%)
- Muscle spasms (drug-related adverse event) [2]: 0 (0) n (%)
- Muscle weakness (drug-related adverse event) [2]: 0 (0) n (%)
- Myalgia (drug-related adverse event) [2]: 0 (0) n (%)
- Myoglobin blood increased (drug-related adverse event) [2]: 0 (0) n (%)
- Nausea (drug-related adverse event) [2]: 0 (0) n (%)
- Rhabdomyolysis (drug-related adverse event) [2]: 0 (0) n (%)
- Alopecia (drug-related adverse event) [3]: 0 (0) n (%)
- Blood creatine kinase increased (drug-related adverse event) [3]: 0 (0) n (%)
- Decreased level of consciousness (drug-related adverse event) [3]: 0 (0) n (%)
- Dysgeusia (drug-related adverse event) [3]: 0 (0) n (%)
- Fatigue (drug-related adverse event) [3]: 0 (0) n (%)
- Hepatic function abnormal (drug-related adverse event) [3]: 0 (0) n (%)
- Hyperglycemia (drug-related adverse event) [3]: 0 (0) n (%)
- Lymphopenia (drug-related adverse event) [3]: 0 (0) n (%)
- Muscle spasms (drug-related adverse event) [3]: 0 (0) n (%)
- Muscle weakness (drug-related adverse event) [3]: 0 (0) n (%)
- Myalgia (drug-related adverse event) [3]: 0 (0) n (%)
- Myoglobin blood increased (drug-related adverse event) [3]: 0 (0) n (%)
- Nausea (drug-related adverse event) [3]: 0 (0) n (%)
- Rhabdomyolysis (drug-related adverse event) [3]: 1 (8) n (%)
- Additional patients with grade 3 or 4 CK elevation after cycle 1 (group 1, 600 mg): four
- DLT in cycle 1 (creatine kinase elevation) (group 1, 600 mg): single DLT
- Alopecia (drug-related adverse event) [4]: 2 (22) n (%)
- Blood creatine kinase increased (drug-related adverse event) [4]: 5 (56) n (%)
- Decreased level of consciousness (drug-related adverse event) [4]: 1 (11) n (%)
- Dysgeusia (drug-related adverse event) [4]: 2 (22) n (%)
- Fatigue (drug-related adverse event) [4]: 2 (22) n (%)
- Hepatic function abnormal (drug-related adverse event) [4]: 3 (33) n (%)
- Hyperglycemia (drug-related adverse event) [4]: 1 (11) n (%)
- Lymphopenia (drug-related adverse event) [4]: 1 (11) n (%)
- Muscle spasms (drug-related adverse event) [4]: 1 (11) n (%)
- Muscle weakness (drug-related adverse event) [4]: 1 (11) n (%)
- Myalgia (drug-related adverse event) [4]: 4 (44) n (%)
- Myoglobin blood increased (drug-related adverse event) [4]: 1 (11) n (%)
- Nausea (drug-related adverse event) [4]: 2 (22) n (%)
- Rhabdomyolysis (drug-related adverse event) [4]: 1 (11) n (%)
- Alopecia (drug-related adverse event) [5]: 0 (0) n (%)
- Blood creatine kinase increased (drug-related adverse event) [5]: 2 (22) n (%)
- Decreased level of consciousness (drug-related adverse event) [5]: 0 (0) n (%)
- Dysgeusia (drug-related adverse event) [5]: 0 (0) n (%)
- Fatigue (drug-related adverse event) [5]: 0 (0) n (%)
- Hepatic function abnormal (drug-related adverse event) [5]: 1 (11) n (%)
- Hyperglycemia (drug-related adverse event) [5]: 1 (11) n (%)
- Lymphopenia (drug-related adverse event) [5]: 1 (11) n (%)
- Muscle spasms (drug-related adverse event) [5]: 0 (0) n (%)
- Muscle weakness (drug-related adverse event) [5]: 1 (11) n (%)
- Myalgia (drug-related adverse event) [5]: 0 (0) n (%)
- Myoglobin blood increased (drug-related adverse event) [5]: 1 (11) n (%)
- Nausea (drug-related adverse event) [5]: 0 (0) n (%)
- Rhabdomyolysis (drug-related adverse event) [5]: 1 (11) n (%)
- Alopecia (drug-related adverse event) [6]: 0 (0) n (%)
- Blood creatine kinase increased (drug-related adverse event) [6]: 2 (22) n (%)
- Decreased level of consciousness (drug-related adverse event) [6]: 1 (11) n (%)
- Dysgeusia (drug-related adverse event) [6]: 0 (0) n (%)
- Fatigue (drug-related adverse event) [6]: 0 (0) n (%)
- Hepatic function abnormal (drug-related adverse event) [6]: 1 (11) n (%)
- Hyperglycemia (drug-related adverse event) [6]: 0 (0) n (%)
- Lymphopenia (drug-related adverse event) [6]: 0 (0) n (%)
- Muscle spasms (drug-related adverse event) [6]: 0 (0) n (%)
- Muscle weakness (drug-related adverse event) [6]: 0 (0) n (%)
- Myalgia (drug-related adverse event) [6]: 0 (0) n (%)
- Myoglobin blood increased (drug-related adverse event) [6]: 0 (0) n (%)
- Nausea (drug-related adverse event) [6]: 0 (0) n (%)
- Rhabdomyolysis (drug-related adverse event) [6]: 0 (0) n (%)
- Alopecia (drug-related adverse event) [7]: 4 (19) n (%)
- Blood creatine kinase increased (drug-related adverse event) [7]: 7 (33) n (%)
- Decreased level of consciousness (drug-related adverse event) [7]: 1 (5) n (%)
- Dysgeusia (drug-related adverse event) [7]: 3 (14) n (%)
- Fatigue (drug-related adverse event) [7]: 4 (19) n (%)
- Hepatic function abnormal (drug-related adverse event) [7]: 5 (24) n (%)
- Hyperglycemia (drug-related adverse event) [7]: 1 (5) n (%)
- Lymphopenia (drug-related adverse event) [7]: 1 (5) n (%)
- Muscle spasms (drug-related adverse event) [7]: 2 (10) n (%)
- Muscle weakness (drug-related adverse event) [7]: 1 (5) n (%)
- Myoglobin blood increased (drug-related adverse event) [7]: 1 (5) n (%)
- Nausea (drug-related adverse event) [7]: 3 (14) n (%)
- Rhabdomyolysis (drug-related adverse event) [7]: 2 (10) n (%)
- Alopecia (drug-related adverse event) [8]: 0 (0) n (%)
- Blood creatine kinase increased (drug-related adverse event) [8]: 3 (14) n (%)
- Decreased level of consciousness (drug-related adverse event) [8]: 0 (0) n (%)
- Dysgeusia (drug-related adverse event) [8]: 0 (0) n (%)
- Fatigue (drug-related adverse event) [8]: 0 (0) n (%)
- Hepatic function abnormal (drug-related adverse event) [8]: 2 (10) n (%)
- Hyperglycemia (drug-related adverse event) [8]: 1 (5) n (%)
- Lymphopenia (drug-related adverse event) [8]: 1 (5) n (%)
- Muscle spasms (drug-related adverse event) [8]: 0 (0) n (%)
- Muscle weakness (drug-related adverse event) [8]: 1 (5) n (%)
- Myalgia (drug-related adverse event) [8]: 0 (0) n (%)
- Myoglobin blood increased (drug-related adverse event) [8]: 1 (5) n (%)
- Nausea (drug-related adverse event) [8]: 0 (0) n (%)
- Rhabdomyolysis (drug-related adverse event) [8]: 1 (5) n (%)
- Alopecia (drug-related adverse event) [9]: 0 (0) n (%)
- Blood creatine kinase increased (drug-related adverse event) [9]: 2 (10) n (%)
- Decreased level of consciousness (drug-related adverse event) [9]: 1 (5) n (%)
- Dysgeusia (drug-related adverse event) [9]: 0 (0) n (%)
- Fatigue (drug-related adverse event) [9]: 0 (0) n (%)
- Hepatic function abnormal (drug-related adverse event) [9]: 1 (5) n (%)
- Hyperglycemia (drug-related adverse event) [9]: 0 (0) n (%)
- Lymphopenia (drug-related adverse event) [9]: 0 (0) n (%)
- Muscle spasms (drug-related adverse event) [9]: 0 (0) n (%)
- Muscle weakness (drug-related adverse event) [9]: 0 (0) n (%)
- Myalgia (drug-related adverse event) [9]: 0 (0) n (%)
- Myoglobin blood increased (drug-related adverse event) [9]: 0 (0) n (%)
- Nausea (drug-related adverse event) [9]: 0 (0) n (%)
- Rhabdomyolysis (drug-related adverse event) [9]: 1 (5) n (%)
- Drug-related AE: abnormal hepatic function (group 1, all doses): 24%
- Drug-related AE: fatigue (group 1, all doses): 19%
- Drug-related AE: increase in CK levels (group 1, all doses): 33%
- Drug-related AE: myalgia (group 1, all doses): 29%
- Patients with at least one AE suspected to be related to sonidegib (group 1, n = 18): 86%
- Recommended dose (RD) (group 2 (Chinese/Taiwanese)): 400 mg q.d.
- Grade 3 /4 Creatine kinase elevation during all study period (group 2 (Chinese/Taiwanese), 400 mg qd, N = 12): 2 (17) n (%)
- Grade 3 /4 Creatine kinase elevation during all study period (group 2 (Chinese/Taiwanese), 600 mg qd, N = 8): 1 (13) n (%)
- Grade 3 /4 Creatine kinase elevation during all study period (group 2 (Chinese/Taiwanese), 800 mg qd, N = 4): 2 (50) n (%)
- Grade 3 /4 Creatine kinase elevation during all study period (group 2 (Chinese/Taiwanese), All patients, N = 24): 5 (21) n (%)
- Blood creatine kinase increased (drug-related adverse event) [10]: 6 (50) n (%)
- Decreased appetite (drug-related adverse event) [10]: 0 (0) n (%)
- Diarrhea (drug-related adverse event) [10]: 0 (0) n (%)
- Dizziness (drug-related adverse event) [10]: 0 (0) n (%)
